Laboratory results from ChEMBL document CHEMBL3596093, “Synthesis and antimicrobial evaluation of 5-aryl-1,2,4-triazole-3-thione derivatives containing a rhodanine moiety” (2015).
Values after ≈ are worked out from the molar mass of the structure shown.

What was measured:
[1] = tested on: Staphylococcus aureus; assay: Antibacterial activity against Staphylococcus aureus RN4220 after 24 hrs by two-fold serial dilution method; type: functional; conditions: RN4220, 24 h
Procedure, shortened: (§1)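 Broth microdilution MIC. Bacteria grown to mid-log phase in Mueller-Hinton broth, diluted 1000-fold, about 10^5 CFU/mL. Compounds from DMSO stocks, two-fold serial dilution from a final 64 µg/mL. Incubation at 37 °C for 24 h. Growth read as absorbance at 630 nm on a microplate reader. Run in triplicate.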

[2] = tested on: Staphylococcus aureus; assay: Antibacterial activity against Staphylococcus aureus KCTC 209 after 24 hrs by two-fold serial dilution method; type: functional; conditions: KCTC 209, 24 h
Procedure, shortened: (§2)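 Strains grown to mid-log phase in Mueller-Hinton broth, then diluted 1000-fold in the same broth to about 10^5 CFU/mL. Compounds were made up as DMSO stocks and two-fold serially diluted from a final top concentration of 64 µg/mL. Incubation was 37 °C for 24 h. Growth was read as absorbance at 630 nm on a microplate reader. MIC assays were run in triplicate.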

[3] = tested on: Staphylococcus aureus; assay: Antibacterial activity against Staphylococcus aureus KCTC 503 after 24 hrs by two-fold serial dilution method; type: functional; conditions: KCTC 503, 24 h; procedure, shortened: as §2
[4] = tested on: Streptococcus mutans; assay: Antibacterial activity against Streptococcus mutans 3065 after 24 hrs by two-fold serial dilution method; type: functional; conditions: Streptococcus mutans, 3065, 24 h; procedure, shortened: as §2
[5] = tested on: Escherichia coli; assay: Antibacterial activity against Escherichia coli KCTC 1924 after 24 hrs by two-fold serial dilution method; type: functional; conditions: KCTC 1924, 24 h; procedure, shortened: as §2
[6] = tested on: Escherichia coli; assay: Antibacterial activity against Escherichia coli CCARM 1356 after 24 hrs by two-fold serial dilution method; type: functional; conditions: CCARM 1356, 24 h; procedure, shortened: as §2
[7] = tested on: Pseudomonas aeruginosa; assay: Antibacterial activity against Pseudomonas aeruginosa 2742 after 24 hrs by two-fold serial dilution method; type: functional; conditions: Pseudomonas aeruginosa, 2742, 24 h; procedure, shortened: as §2
[8] = tested on: Pseudomonas aeruginosa; assay: Antibacterial activity against Pseudomonas aeruginosa 2004 after 24 hrs by two-fold serial dilution method; type: functional; conditions: Pseudomonas aeruginosa, 2004, 24 h; procedure, shortened: as §2
[9] = tested on: Salmonella typhimurium; assay: Antibacterial activity against Salmonella typhimurium 2421 after 24 hrs by two-fold serial dilution method; type: functional, Salmonella enterica subsp. enterica serovar Typhimurium; conditions: Salmonella enterica, 2421, 24 h; procedure, shortened: as §2
[10] = tested on: Candida albicans; assay: Antifungal activity against Candida albicans 7535 after 24 hrs by two-fold serial dilution method; type: functional; conditions: Candida albicans, 7535, 24 h
[11] = tested on: Staphylococcus aureus; assay: Bactericidal activity against Staphylococcus aureus RN4220 after 24 hrs by agar plate method; type: functional; conditions: RN4220, 24 h
Procedure, shortened: (§3)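 Samples of 5 µL from MIC wells with no visible growth were plated onto fresh Mueller-Hinton agar and incubated a further 24 h at 37 °C. MBC is the lowest concentration giving no visible colony growth on the agar. Assays were run in triplicate.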

[12] = tested on: Staphylococcus aureus; assay: Bactericidal activity against Staphylococcus aureus KCTC 503 after 24 hrs by agar plate method; type: functional; conditions: KCTC 503, 24 h
Procedure, shortened: (§4)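 5 µL from each well without visible growth plated on fresh Mueller-Hinton agar, then 37 °C for a further 24 h. MBC is the lowest concentration giving no visible colonies. Run in triplicate.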

[13] = tested on: Streptococcus mutans; assay: Bactericidal activity against Streptococcus mutans 3065 after 24 hrs by agar plate method; type: functional; conditions: Streptococcus mutans, 3065, 24 h; procedure, shortened: as §3
[14] = tested on: Staphylococcus aureus subsp. aureus RN4220; assay: Ratio of MBC to MIC for Staphylococcus aureus RN4220; type: functional
Procedure, shortened: (§5)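 The ratio divides MBC by MIC for the same strain. MIC comes from two-fold broth microdilution in Mueller-Hinton broth (about 10^5 CFU/mL, 37 °C, 24 h, absorbance at 630 nm). MBC comes from subculturing 5 µL from clear wells onto Mueller-Hinton agar for another 24 h at 37 °C, taken as the lowest concentration with no colonies.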

[15] = tested on: Staphylococcus aureus; assay: Ratio of MBC to MIC for Staphylococcus aureus KCTC 503; type: functional; procedure, shortened: as §5
[16] = tested on: Staphylococcus aureus; assay: Antibacterial activity against methicillin-resistant Staphylococcus aureus CCARM 3167 after 24 hrs by two-fold serial dilution method; type: functional; conditions: CCARM 3167, 24 h; procedure, shortened: as §1
[17] = tested on: Staphylococcus aureus; assay: Antibacterial activity against methicillin-resistant Staphylococcus aureus CCARM 3506 after 24 hrs by two-fold serial dilution method; type: functional; conditions: CCARM 3506, 24 h; procedure, shortened: as §1
[18] = tested on: Staphylococcus aureus; assay: Antibacterial activity against quinolone-resistant Staphylococcus aureus CCARM 3505 after 24 hrs by two-fold serial dilution method; type: functional; conditions: CCARM 3505, 24 h; procedure, shortened: as §1
[19] = tested on: Staphylococcus aureus; assay: Antibacterial activity against quinolone-resistant Staphylococcus aureus CCARM 3519 after 24 hrs by two-fold serial dilution method; type: functional; conditions: CCARM 3519, 24 h; procedure, shortened: as §1
[20] = tested on: Staphylococcus aureus; assay: Bactericidal activity against methicillin-resistant Staphylococcus aureus CCARM 3167 after 24 hrs by agar plate method; type: functional; conditions: CCARM 3167, 24 h; procedure, shortened: as §4
[21] = tested on: Staphylococcus aureus; assay: Bactericidal activity against methicillin-resistant Staphylococcus aureus CCARM 3506 after 24 hrs by agar plate method; type: functional; conditions: CCARM 3506, 24 h; procedure, shortened: as §4
[22] = tested on: Staphylococcus aureus; assay: Bactericidal activity against quinolone-resistant Staphylococcus aureus CCARM 3505 after 24 hrs by agar plate method; type: functional; conditions: CCARM 3505, 24 h; procedure, shortened: as §4
[23] = tested on: Staphylococcus aureus; assay: Bactericidal activity against quinolone-resistant Staphylococcus aureus CCARM 3519 after 24 hrs by agar plate method; type: functional; conditions: CCARM 3519, 24 h; procedure, shortened: as §4
[24] = tested on: Staphylococcus aureus; assay: Bactericidal activity against Staphylococcus aureus KCTC 209 after 24 hrs by agar plate method; type: functional; conditions: KCTC 209, 24 h; procedure, shortened: as §3
[25] = tested on: Escherichia coli; assay: Bactericidal activity against Escherichia coli KCTC 1924 after 24 hrs by agar plate method; type: functional; conditions: KCTC 1924, 24 h; procedure, shortened: as §3
[26] = tested on: Candida albicans; assay: Fungicidal activity against Candida albicans 7535 after 24 hrs by agar plate method; type: functional; conditions: Candida albicans, 7535, 24 h
[27] = tested on: Staphylococcus aureus; assay: Ratio of MBC to MIC for Staphylococcus aureus KCTC 209; type: functional; procedure, shortened: as §5
[28] = tested on: Escherichia coli; assay: Ratio of MBC to MIC for Escherichia coli KCTC 1924; type: functional; procedure, shortened: as §5

| SMILES | MIC [1] [µg/mL] | MIC [2] [µg/mL] | MIC [3] [µg/mL] | MIC [4] [µg/mL] | MIC [5] [µg/mL] | MIC [6] [µg/mL] | MIC [8] [µg/mL] | MIC [9] [µg/mL] | MIC [10] [µg/mL] | MBC [11] [µg/mL] | MBC [12] [µg/mL] | MBC [13] [µg/mL] | MIC [16] [µg/mL] | MIC [17] [µg/mL] | MIC [18] [µg/mL] | MIC [19] [µg/mL] | MBC [20] [µg/mL] | MBC [21] [µg/mL] | MBC [22] [µg/mL] | MBC [23] [µg/mL] | also measured |
| --- | --- | --- | --- | --- | --- | --- | --- | --- | --- | --- | --- | --- | --- | --- | --- | --- | --- | --- | --- | --- | --- |
| O=C(O)[C@H](Cc1ccccc1)N1C(=O)/C(=C/c2ccc(/C=N/n3c(-c4ccccc4)n[nH]c3=S)cc2)SC1=S | 8 (≈ 14 µM) | > 64 | 8 (≈ 14 µM) | 8 (≈ 14 µM) | > 128 | > 128 | > 128 | > 128 | > 64 | 16 (≈ 28 µM) | 8 (≈ 14 µM) | 16 (≈ 28 µM) | 8 (≈ 14 µM) | 8 (≈ 14 µM) | 8 (≈ 14 µM) | 8 (≈ 14 µM) | 16 (≈ 28 µM) | 32 (≈ 56 µM) | 32 (≈ 56 µM) | 32 (≈ 56 µM) | MIC [7]: > 128 µg/mL; Ratio [14]: 2; Ratio [15]: <=4 |
| O=C(O)[C@H](Cc1ccccc1)N1C(=O)/C(=C/c2ccc(/C=N/n3c(-c4ccccc4Cl)n[nH]c3=S)cc2)SC1=S | 16 (≈ 26.4 µM) | > 64 | 16 (≈ 26.4 µM) | 16 (≈ 26.4 µM) | > 128 | > 128 | > 128 | > 128 | > 64 | 32 (≈ 52.8 µM) | 64 (≈ 106 µM) | > 128 | 16 (≈ 26.4 µM) | 16 (≈ 26.4 µM) | 16 (≈ 26.4 µM) | 16 (≈ 26.4 µM) | 32 (≈ 52.8 µM) | 64 (≈ 106 µM) | > 128 | > 128 | MIC [7]: > 128 µg/mL; Ratio [14]: 2; Ratio [15]: <=4 |
| O=C(O)[C@H](Cc1ccccc1)N1C(=O)/C(=C/c2ccc(/C=N/n3c(-c4cccc(Cl)c4)n[nH]c3=S)cc2)SC1=S | 8 (≈ 13.2 µM) | 8 (≈ 13.2 µM) | 8 (≈ 13.2 µM) | 4 (≈ 6.6 µM) | 8 (≈ 13.2 µM) | > 128 | > 128 | > 128 | 8 (≈ 13.2 µM) | 8 (≈ 13.2 µM) | 16 (≈ 26.4 µM) | > 32 | 8 (≈ 13.2 µM) | 16 (≈ 26.4 µM) | 8 (≈ 13.2 µM) | 8 (≈ 13.2 µM) | 8 (≈ 13.2 µM) | 16 (≈ 26.4 µM) | 32 (≈ 52.8 µM) | 32 (≈ 52.8 µM) | MIC [7]: > 128 µg/mL; MBC [24]: 16 µg/mL (≈ 26.4 µM); MBC [25]: 8 µg/mL (≈ 13.2 µM); MFC [26]: 8 µg/mL (≈ 13.2 µM); Ratio [27]: 2; Ratio [15]: <=4; Ratio [28]: <=4 |
| COc1c(N2CCNC(C)C2)c(F)cc2c(=O)c(C(=O)O)cn(C3CC3)c12 (stereo unspecified) [GATIFLOXACIN] | 0.25 (≈ 0.666 µM) | 2 (≈ 5.33 µM) | 4 (≈ 10.7 µM) | 0.5 (≈ 1.33 µM) | 2 (≈ 5.33 µM) | 16 (≈ 42.6 µM) | 1 (≈ 2.66 µM) | 0.5 (≈ 1.33 µM) | 0.5 (≈ 1.33 µM) | 0.25 (≈ 0.666 µM) | 4 (≈ 10.7 µM) | 0.5 (≈ 1.33 µM) | 2 (≈ 5.33 µM) | 2 (≈ 5.33 µM) | 8 (≈ 21.3 µM) | 4 (≈ 10.7 µM) | 2 (≈ 5.33 µM) | 2 (≈ 5.33 µM) | 8 (≈ 21.3 µM) | 4 (≈ 10.7 µM) | MIC [7]: 1 µg/mL (≈ 2.66 µM); MBC [24]: 2 µg/mL (≈ 5.33 µM); MBC [25]: 2 µg/mL (≈ 5.33 µM); MFC [26]: 0.5 µg/mL (≈ 1.33 µM) |
| COc1c(N2C[C@@H]3CCCN[C@@H]3C2)c(F)cc2c(=O)c(C(=O)O)cn(C3CC3)c12 [MOXIFLOXACIN] | 0.25 (≈ 0.623 µM) | – | 2 (≈ 4.98 µM) | 0.25 (≈ 0.623 µM) | – | 128 (≈ 319 µM) | 2 (≈ 4.98 µM) | 0.5 (≈ 1.25 µM) | 0.5 (≈ 1.25 µM) | 0.25 (≈ 0.623 µM) | 2 (≈ 4.98 µM) | 0.25 (≈ 0.623 µM) | 1 (≈ 2.49 µM) | 1 (≈ 2.49 µM) | 4 (≈ 9.96 µM) | 4 (≈ 9.96 µM) | 1 (≈ 2.49 µM) | 1 (≈ 2.49 µM) | 4 (≈ 9.96 µM) | 4 (≈ 9.96 µM) | MFC [26]: 0.5 µg/mL (≈ 1.25 µM) |
